Assay results taken from the EternaBench riboswitch data.

System: MS2 coat protein
Test: apparent Kd, MS2 coat protein; higher = weaker binding; RNA-MaP array; FMN 200 µM where present
Procedure, shortened: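 Green signal was scaled to red-channel RNA signal and control-cluster median Fmax, and the apparent Kd was taken as the median of filtered per-cluster binding-curve fits. The binding series used SNAP-549-labelled MS2 coat protein from 0.7 or 1.5 nM, doubling to 3 µM, on designs transcribed by stalled E. coli RNA polymerase on Illumina sequencing-chip clusters. Each series ran without and then with constant ligand in 100 mM Tris-HCl pH 7.5, 80 mM KCl, 4 mM MgCl2, BSA, DTT, yeast tRNA and Tween-20.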

[1] = designed as: OFF switch for flavin mononucleotide, no ligand
[2] = ligand present: flavin mononucleotide, designed as: OFF switch for flavin mononucleotide
[3] = designed as: ON switch for flavin mononucleotide, no ligand
[4] = ligand present: flavin mononucleotide, designed as: ON switch for flavin mononucleotide

| Sequence | apparent Kd [1] | apparent Kd [2] | apparent Kd [3] | apparent Kd [4] |
| --- | --- | --- | --- | --- |
| GGAGCAACAUGAGGAUCACCCAUGUAGGAUAUCGCUAUUGUAAUCAUGAAACAUGAUUACAAUAGCGAGAAGGACAUAUGCUAA | 10.6 nM | 12.5 nM |  |  |
| GGAGCUCACAUGAACAUGAGGAUCACCCAUGUAAAUUCUCAUGAGGAUAUGGAUCCUAAUUGGAUCCAGAAGGCAUGGAGCUCC |  |  | 1350 nM | 316 nM |
| GGAGGAGGAGUGAGGAUAUGGUGGUGGAAACACCACCAGAAGGCACAUGAGGAUCACCCAUGUGAAGAAGAGAA | 18.9 nM | 24.9 nM |  |  |
| GGAUAGGACAGAGGAUAUACAGAUAGGAUCUACUAUCAAACAGUCCUGACAUGAGGAUCACCCAUGUAGAAGGCUGUCCUAUCG | 21.9 nM | 107 nM |  |  |
| GGAUAGGACAGAGGAUAUACGUGCUAGAAAUACUAGCAAAAUUUCCUCACAUGAGGAUCACCCAUGUAGAAGGCUGUCCUAUCG | 14.5 nM | 542 nM |  |  |
| GGAUAGGACAGAGGAUAUACGUGCUAGAGAUACUAGCAAAAUUUCCUCACAUGAGGAUCACCCAUGUAGAAGGCUAUCCUAUCG | 6.34 nM | 31.9 nM |  |  |
| GGAUAGGACAGAGGAUAUACGUGCUAGAGAUACUAGCAAAAUUUCCUCACAUGAGGAUCACCCAUGUAGAAGGCUGUCCUAUUG | 15.6 nM | 460 nM |  |  |
| GGAUAGGACAGAGGAUAUACGUGCUAGAGAUACUAGCAAAAUUUCCUCACAUGAGGAUCACCCAUGUAGAAGGCUGUCCUGUCG | 17.1 nM | 354 nM |  |  |
| GGAUAGGACAGAGGAUAUACGUGCUAGAGAUACUAGCAAUAUUUCCUCACAUGAGGAUCACCCAUGUAGAAGGCUGUCCUAUCG | 6.26 nM | 73.7 nM |  |  |
| GGAUAGGACAGAGGAUAUACGUGCUAGAGAUACUAGCCAAAUUUCCUCACAUGAGGAUCACCCAUGUAGAAGGCUGUCCUAUCG | 6.86 nM | 84.5 nM |  |  |
| GGAUAGGACAGAGGAUAUACGUGCUAGAGAUGCUAGCAAAAUUUCCUCACAUGAGGAUCACCCAUGUAGAAGGCUGUCCUAUCG | 15.8 nM | 393 nM |  |  |
| GGAUAGGACAGAGGAUAUCCGUGCUAGAGAUACUAGCAAAAUUUCCUCACAUGAGGAUCACCCAUGUAGAAGGCUGUCCUAUCG | 5.98 nM | 11.7 nM |  |  |
| GGAUAGUGUCGUUAUCCGUAGCGAACAUGAGGAUCACCCAUGUAGGAUAUGUUAUUAAACUAAUAACAGAAGGGCGUUAGUCUC | 37.1 nM | 42.8 nM |  |  |
| GGAUCAAUAGUCCACAUGAGGAUCACCCAUGUAGUAUUUUACAAGGAUAUGGUGGGACUUCGUGGCCAGAAGGUGUAAAGGAUC |  |  | 194 nM | 99.7 nM |
| GGAUCACGAGGAUAUCGAUUUUAGUACAUGAGGAUCACCCAUGUUGUCCAGGUCUCGAUUCGAGAAGGCGUGAUUC | 36.6 nM | 59.2 nM |  |  |
| GGAUCCAACACAGGAUAUGCUGGACUUUGUCCAGCAGAAGGGUGAAGAACAUGAGGAUCACCCAUGUGGAUCCAUAUAUGUAAU |  |  | 273 nM | 16.6 nM |
| GGAUCCAACACAGGAUAUGCUGGACUUUGUCCAGCAGAAGGGUGAAGGACAUGAGGAUCACCCAUGUGGAUCCAUAUAUUUAAU |  |  | 324 nM | 27.8 nM |
| GGAUCCUUCACAGGAUAUGCUGGACUUUGUCCAGCAGAAGGGUGAACAUGAGGAUCACCCAUGUAUUGGAUCCAUAUAUUUAAU |  |  | 897 nM | 56.1 nM |
| GGAUCGGACAGAGGAUAUACGUGCUAGAGAUACUAGCAAAAUUUCCUCACAUGAGGAUCACCCAUGUAGAAGGCUGUCCUAUCG | 15.9 nM | 327 nM |  |  |
| GGAUCUUGGGUCAGGAUAUGCUGACAGCCAUGUCAGCAGAAGGGACAUGAGGAUCACCCAUGUGCUCGGUUUUG | 10.3 nM | 18.1 nM |  |  |
| GGAUGACAAAGUCAUCCAAAUCGAACAUGAGGAUCACCCAUGUAGGAUAUCCUACUCAAAGAGUAGGAGAAGGACAUGUGCUUU | 53.1 nM | 178 nM |  |  |

| Sequence | apparent Kd [1] | apparent Kd [2] | apparent Kd [3] | apparent Kd [4] |
| --- | --- | --- | --- | --- |
| GGAUGACAAAGUCAUCCAAUUCGAACAUGAGGAUCACCCAUGUAGGAUAUGCUUCUCAAAGAGAAGCAGAAGGACAUGUGCCUU | 29.5 nM | 215 nM |  |  |
| GGAUGACAAAGUCAUCCUAUUCGAACAUGAGGAUCACCCAUGUAGGAUAUGCUUCUCAAAGAGAAGCAGAAGGACAUGUGCUUU | 36.8 nM | 160 nM |  |  |
| GGAUGAUAAAUAGGAUAUUAAUUGUAAUUAGGUUAAGAAGGAUUAAUGAUUUAAACGACCAGUUACAUGAGGAUCACCCAUGUU |  |  | 177 nM | 161 nM |
| GGAUGUCAAAGACAUCCAUAACGAACAUGAGGAUCACCCAUGUAGGAUAUGCUACUCAAAGAGUAGCAGAAGGACAUGUGCCUU | 33.6 nM | 269 nM |  |  |
| GGAUUACAUGAGGAUCACCCAUGUGAGGAUAUCGAUGUCCUCAGUGGAGUGCGGGACUCGAGAAGGCACUUGGA | 172 nM | 169 nM |  |  |
| GGCAGACAUGAGGAUCACCCAUGUGAGGAUAUCGUCAUAGAUGCAAAAGCAUCUAUGACGAGAAGGUACAUGCC | 23.2 nM | 19.2 nM |  |  |
| GGCAGAGACGUUAACAUGAGGAUCACCCAUGUCGAAGGAGAUGAGGAUAUCGUAUACGAUGUAUAUGAGAAGGCAUGGUCUGCC |  |  | 18.8 nM | 7.6 nM |
| GGCAGAUGAGGAUAUACGUGCAAUCAGUGAUCCAGCCAUUAACAUGAGGAUCACCCAUGUAGAAGGCGUUUUCU | 115 nM | 195 nM |  |  |
| GGCGAACAGGCUAACAUGAGGAUCACCCAUGUGGACUCAUGGUAGGAUAUGCUGUACUUUGUACAGCAGAAGGGCCGGUGAGCC |  |  | 54.4 nM | 315 nM |
| GGCGGCGCGGGCCACCGCAGGACCAGAAGGACAUGAGGAUCACCCAUGUGGCAGAACAGGGCGGUGUAGGAUAUGGCAGGCUCG | 28.8 nM | 64.3 nM |  |  |
| GGCGGUUUACAAGGAUAUUAGAAACAGACCAAAUAAGAAGGUGUUAUCUGGCAAUGCGAAAGCAGACAUGAGGAUCACCCAUGU |  |  | 58.3 nM | 57.1 nM |
| GGCUACAUCGGAGGAUAUCAUGUAAAUACAUGAGGAUCACCCAUGUCGAUGGAGACAUCGGAGAUUGAGAAGGCCGAUGUACCG |  |  | 182 nM | 8.49 nM |
| GGCUAGCCUCAAGGAUAUACGCUCUCAACAAAGAACCGACUACAUGAGGAUCACCCAUGUACCAUGUAGAAGGUGAGGUUAGCC |  |  | 906 nM | 58.1 nM |
| GGCUCAUUGACAUUAAUGUGCAGACAGGAUAUCCACGGCGGUUCCUACAUGAGGAUCACCCAUGUGGAGAAGGGUCGCUAAUGG | 14.4 nM | 33 nM |  |  |
| GGCUCCGCUCGAGGAUAUAGCUGCAUGUAGUGUCCUGAGGCACAUGAGGAUCACCCAUGUGUAGGCUAGAAGGCGACGGAAGCU | 142 nM | 176 nM |  |  |
| GGCUCCGCUCGAGGAUAUAGCUGCAUGUAGUGUCCUGAGGCACAUGAGGAUCACCCAUGUGUAGGCUAGAAGGCGACGGACGUU | 121 nM | 249 nM |  |  |
| GGGAAGUUAGGAUAUGCUGCUCGUCACUUGCGUGAUGAGUAGCAGAAGGAACAUGAGGAUCACCCAUGUAAAGA | 34.3 nM | 37.5 nM |  |  |
| GGGAAUAAACCCGUCUCCGCCCAACCAGAAGGGCACGAUAAUAUUACAUGAGGAUCACCCAUGUUGCAGGAUAUGGUGGGCCUC |  |  | 180 nM | 76.9 nM |
| GGGACCAACACAGGAUAUGCUAUCCUUUGGGUAGCAGAAGGGUGAAACAUGAGGAUCACCCAUGUGGUUCCAGGGCGUGAGCCC |  |  | 1580 nM | 99.6 nM |
| GGGAUGUCAGGAUAUCCAAAAGUCUGCCAAUACAGCAGACAGGAGAAGGGACAUGAGGAUCACCCAUGUAAAGA | 39.5 nM | 107 nM |  |  |
